Measurements collected from several papers.
ALK: ALK tyrosine kinase receptor (ALK, Homo sapiens, UniProt Q9UM73)
ALK L1196M: ALK tyrosine kinase receptor (ALK, Homo sapiens, UniProt Q9UM73, L1196M)
ALK C1156Y: ALK tyrosine kinase receptor (ALK, Homo sapiens, UniProt Q9UM73, C1156Y)

`CCN(CC)CCNC(=O)c1c(C)[nH]c(/C=C2\C(=O)Nc3ccc(F)cc32)c1C` gave a remaining activity of 73% (ALK; enzyme activity; inhibitor; 0.1 µM).
`C[C@H]1CCN(c2nccc(-c3cnn4ncccc34)n2)C1` has a remaining binding of 100% (ALK L1196M; binding; 1 µM).
`CS(=O)(=O)Nc1cccc(-c2csc(NC(=O)CSc3nc4nccnc4c(=O)n3CCc3ccccc3)n2)c1` gave an inhibition of 9% (ALK; enzyme activity; inhibitor; 10 µM).
The remaining binding of `CN([C@@H]1CCc2c(CC(=O)O)c3ccccc3n2C1)S(=O)(=O)c1ccc(F)cc1` is reported as 78% (ALK; cell-free assay; competition with immobilised ligand; 1 µM).
With `CNC(=O)c1cc(Oc2ccc(NC(=O)Nc3ccc(Cl)c(C(F)(F)F)c3)cc2)ccn1` the inhibition was -16% (ALK; enzyme activity; inhibitor; 0.3 µM).
With `CCN(CC)CCNC(=O)c1c(C)[nH]c(/C=C2\C(=O)Nc3ccc(F)cc32)c1C` the remaining signal was 16.6% (ALK; cell-free assay; 0.5 µM).
The activity vs control of `Cc1ccc(C(=O)NCc2ccsc2)cc1C#Cc1cn(C(C)C)c2ncnc(N)c12` is reported as 103% (ALK; enzyme activity; inhibitor; 1 µM).
`CCN(CC)c1ccc(C2=NNC(=O)CC2C)cc1[N+](=O)[O-]` (centres unmarked) gave a remaining activity of 110% (ALK; enzyme activity; inhibitor; 10 µM).
With `N#CC1(c2ccccn2)CCN(Cc2cc(C(=O)N3CCCC3)c(=O)n3ccccc23)CC1` the remaining binding was 100% (ALK; cell-free assay; competition with immobilised ligand; 1 µM).
For `Cc1[nH]c(/C=C2\C(=O)Nc3ccc(F)cc32)c(C)c1C(=O)N[C@H]1CCN(C(=O)N(C)C)C1`, the remaining activity was 109% (ALK; enzyme activity; inhibitor; 0.1 µM).
`CN(CCCC(F)(F)F)c1nccc(-c2cnn3ncccc23)n1` gave a remaining binding of 100% (ALK C1156Y; binding; 1 µM).
For `Cc1cc(NC(=O)c2cccc3cc(-c4cccc5[nH]nc(N)c45)ccc23)ccc1F`, the activity vs control was 140% (ALK; enzyme activity; inhibitor; 0.1 µM).
For `Oc1ccc(-c2nc(-c3ccncc3)c(-c3ccc(F)cc3)[nH]2)cc1`, the remaining signal was 104% (ALK; cell-free assay; 0.5 µM).
For `CC/C(=N\NC(=O)NCc1cccc(O)c1)c1ccc(O)c(C)c1O`, the inhibition was 4.8% (ALK tyrosine kinase receptor (ALK, Homo sapiens, UniProt Q9UM73, R1275Q); enzyme activity; inhibitor; 0.1 µM).
`CNCc1ccccc1-c1csc([C@H](C)Nc2nc(C)nc3cc(OC)c(OC)cc23)c1` gave a remaining binding of 100% (ALK C1156Y; cell-free assay; competition with immobilised ligand; 1 µM).
`F[C@@H]1CCN(c2nccc(-c3cnn4ncccc34)n2)C1` gave a remaining binding of 100% (ALK L1196M; binding; 1 µM).
With `Cc1ccc(Nc2nccc(N(C)c3ccc4c(C)n(C)nc4c3)n2)cc1S(N)(=O)=O` the inhibition was 1% (ALK; enzyme activity; inhibitor; 0.3 µM).
For `COc1ccnn2ncc(-c3ccnc(N(C)C)n3)c12`, the remaining binding was 100% (ALK C1156Y; binding; 1 µM).
For `Cc1ccc(C(=O)Nc2ccc(CN3CCN(C)CC3)c(C(F)(F)F)c2)cc1C#Cc1cnc2cccnn12`, the remaining signal was 99% (ALK L1196M; cell-free assay; 23.5 nM).
`O=C(Nc1cnn(-c2csc(C(=O)NC3COC3)c2)c1)Nc1c(F)cccc1Cl` has a remaining activity of 89.2% (ALK; enzyme activity; inhibitor; 5 µM).
For `N[C@H]1CCN(c2nccc(-c3cnn4ncccc34)n2)C1`, the remaining binding was 85% (ALK; binding; 1 µM).
`COc1cc2c(N3CCN(C(=O)Nc4ccc(OC(C)C)cc4)CC3)ncnc2cc1OCCCN1CCCCC1` gave a remaining signal of 103% (ALK; cell-free assay; 0.5 µM).
`COc1ccc2c(c1)O[C@@H](c1ccc(OC)c(OC)c1)C[C@H]2NC(=O)C1(c2ccc3c(c2)OC(F)(F)O3)CC1` has a remaining binding of 100% (ALK; cell-free assay; competition with immobilised ligand; 1 µM).
For `O=C1NC(=O)c2cc(Nc3ccc(F)cc3)c(Nc3ccc(F)cc3)cc21`, the remaining signal was 92.6% (ALK; cell-free assay; 0.5 µM).
`O=C(NCCCC1CCCCC1)c1ccc(CNC(=O)c2cnn(-c3ccccc3)c2C(F)(F)F)cc1` has a remaining binding of 100% (ALK L1196M; cell-free assay; competition with immobilised ligand; 0.1 µM).
For `c1cnn2ncc(-c3ccnc(N4CCC45COC5)n3)c2c1`, the remaining binding was 40% (ALK L1196M; binding; 1 µM).
For `Nc1ncnc2occ(-c3ccc(NC(=O)Nc4cc(C(F)(F)F)ccc4F)cc3)c12`, the remaining signal was 0.3% (ALK; cell-free assay; 20 µM).
With `COc1cc2nccc(Oc3ccc(NC(=O)c4c5n(n(-c6ccc(F)cc6)c4=O)CCCC5)cc3)c2cc1OC` the inhibition was -23% (ALK; enzyme activity; inhibitor; 0.1 µM).
With `CN(C)c1ncc(F)c(-c2cnn3ncccc23)n1` the remaining binding was 90% (ALK; binding; 1 µM).
With `COc1cc(-c2cn(C3CCc4c(F)cccc4N(CC(F)(F)F)C3=O)nn2)ccc1-n1cnc(C)c1` (centres unmarked) the remaining binding was 100% (ALK L1196M; cell-free assay; competition with immobilised ligand; 1 µM).
For `CNCc1ccc(-c2cc(-c3nc(-c4ccc(S(=O)(=O)C(C)C)cc4)cnc3N)on2)cc1`, the inhibition was 2% (ALK; enzyme activity; inhibitor; 0.4 µM).
`CCCOc1ccc([C@@H]2[C@@H](C(=O)O)[C@H](c3ccc4c(c3)OCO4)CN2CC(=O)Nc2c(CC)cccc2CC)cc1` gave a remaining binding of 78% (ALK L1196M; cell-free assay; competition with immobilised ligand; 1 µM).
For `COc1cc2ncnc(Nc3ccc(Oc4ccccc4)cc3C)c2cc1OC`, the inhibition was -2% (ALK; enzyme activity; inhibitor; 1 µM).
`O=C(NCc1ncc(C(F)(F)F)cc1Cl)c1ccc2c(c1)C1(CCS(=O)(=O)CC1)[C@H](C1CC1)N2S(=O)(=O)c1ccc(F)cc1` has a remaining binding of 98% (ALK; cell-free assay; competition with immobilised ligand; 1 µM).
`C=CC(=O)Nc1cc(Nc2nccc(Nc3cc(Cl)c(F)cc3C(C)(C)O)n2)c(OC)cc1N1CC[C@@H](N(C)C)C1` gave an inhibition of 86% (ALK; enzyme activity; inhibitor; 1 µM).
